Test results reported in ChEMBL document CHEMBL4513216, “Probing the Open Global Health Chemical Diversity Library for Multistage-Active Starting Points for Next-Generation Antimalarials” (ACS Infect Dis, 2020).

Assay: Toxicity liver stage against HepG2, at 10uM
Type: cell-based
Design: test concentration 10 uM, cell line HepG2-A16-CD81EGFP
Details: human, HepG2-A16-CD81EGFP cells; read-out: INHIBITION
Summary of the method: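 Uninfected HepG2-A16-CD81EGFP cells, 3 × 10^3 per well, 1536-well, plated on prespotted compound at 10 μM final, parasite-free screening media added to match infected plates; puromycin 10 μM positive, DMSO 0.5% negative; run in parallel with 48 h PbLuc assay at 37 °C, 5% CO2; viability by CellTiter-Glo luminescence, normalized to controls.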

Compound | cytotoxicity at 10 µM [%]
NS(=O)(=O)c1cccnc1Nc1cccc(Cl)c1Cl | -2.19
C[C@H](NC(=O)N1CCC(Cc2ccccc2)CC1)C(=O)O | -1.65
CC1(NC(=O)Cc2csc(-c3cccc(Cl)c3)n2)CCS(=O)(=O)C1 (centres undefined) | -3.61
CN(C(=O)CCNC(=O)NC1CCCCC1)c1ccccc1 | -0.575
Cn1ccnc1CN1C(=O)CO[C@H]2CN(CCCc3ccccc3)C[C@H]21 | 4.22
COc1ccc(C(=O)N2CC(=O)N(Cc3cccs3)CC(O)C2)cc1 (centres undefined) | 4.43
Cc1nn(-c2ncccn2)c2c1C(c1cnn(C)c1C)SCC(=O)N2 (centres undefined) | -46.4
O=C(CCSc1ccccc1)NCC1CCN(Cc2ccsc2)CC1 | -6.93
O=C(c1ccccn1)N1CCN(c2ccc(-n3cccc3)nn2)CC1 | -13.7
c1cncc(-c2ccc3c(c2)C2(CCNCC2)CC3)c1 | 4.59
CS(=O)(=O)N1CCOCC2(CCN(C(=O)c3ccco3)CC2)C1 | 4.29
O=C(COc1ccccc1)N1CCC[C@]2(C[C@@H](OCC3CC3)CO2)C1 | -1.69
O=C(Cn1nc(Br)nc1Br)N1CCCC1 | 5.38
CCN1C(=O)CCCC12CCCN(C(=O)c1cnccn1)C2 (centres undefined) | 2.63
CCC1(CC)C(=O)NC(=O)N=C1Nc1ccc(C)cc1 | -6.34
CCn1nc(C)c2ncnc(NCC(=O)N3CCOCC3)c21 | 3.54
O=C1CC(c2ccc(F)c(F)c2)c2snc(C(=O)O)c2N1 (centres undefined) | 6.95
O=C(Cn1cnc2cc3c(cc21)OCCCO3)NC1CCCC1 | 3.92
CCN(CC)S(=O)(=O)N1CCC(c2c(C(N)=O)sc3ccccc23)C1 (centres undefined) | 1.4
O=C(N1CCCC1)N1CCn2c(nnc2C2CCCN2)C1 (centres undefined) | 4.12
COc1ccc(CN(C(=O)C2CCCO2)c2ccncc2)cc1 (centres undefined) | 1.86
NC(=O)CC1CCCN(c2cncc(OCc3ccccc3)n2)C1 (centres undefined) | 17.7

Compound | cytotoxicity at 10 µM [%]
COc1ccc(C(C)NCCc2ccc(NC(C)=O)cc2)cc1F (centres undefined) | 6.75
Cc1ccc(CNC(=O)N(C)Cc2ccc([S+](C)[O-])cc2)s1 (centres undefined) | 6.75
CC(NC(=O)c1ccc(C(N)=O)cc1)c1cccc(N2CCOC2=O)c1 (centres undefined) | -2.83
CCC(C)(O)CNC(=O)Nc1ccc(C)cc1Br (centres undefined) | -9.95
CCn1cnnc1CNC(=O)N1CCOC(c2ccc(Cl)cc2)C1 (centres undefined) | 4.13
COc1ccc(CNCc2nnc3n2CC(C(F)(F)F)CC3)cc1 (centres undefined) | 3.27
CCS(=O)(=O)N(C)C1CCN(C(=O)c2ccc(C)c(C)c2)CC1 | -2.76
Cc1cn2c(n1)CCC(NC(=O)CNS(C)(=O)=O)C2 (centres undefined) | -9.84
OC(COc1ccccc1)CN1CCN(c2nccs2)CC1 (centres undefined) | 13.1
Cc1nc2c(c(C)c1CC(=O)NC(C)c1ccccc1)c(=O)[nH]n2C (centres undefined) | -3.44
CS(=O)(=O)CCN1CCC(=Cc2ccccc2)CC1 | -2.99
CC(C)(C)OC(=O)N1CC(CC(=O)NCc2ccsc2)C1 | 5.18
Cn1c(CN2CCN(CC3CCCO3)CC2)nc2ccccc21 (centres undefined) | -25.1
CC(NC(N)=O)C(=O)Nc1ccc(OCc2cccc(F)c2)c(F)c1 (centres undefined) | -12.3
Cc1ccc(-n2cc(C(=O)NCC(C)Cn3cccn3)nn2)cc1 (centres undefined) | -46.2
CN(C)c1cc2c(nn1)CCN(C(=O)c1ccc(-n3cccn3)nc1)C2 | -1.86
Cc1cc(CN(C)C(=O)CN2CCCCCC2=O)no1 | 7.41
CN(C)S(=O)(=O)N1CCN(C(=O)OC(C)(C)C)CC12CCCCC2 | 3.36
COc1ccc(CN2CCCCC2CNC(=O)OC(C)(C)C)cc1F (centres undefined) | -2.26
Cc1cccc(C2(C(=O)NCCCn3cccn3)CC2)c1 | -7.66
CCc1csc(C2CCCN(C(=O)c3ccnc(N(C)C)c3)C2)n1 (centres undefined) | -6.81
Cc1nc(C)c(CNC(=O)NC(c2nnc3n2CCC3)C(C)C)s1 (centres undefined) | -1.79

Compound | cytotoxicity at 10 µM [%]
O=C(NCC1CC2(CO1)CN(c1ncccn1)C2)C1CCC1 (centres undefined) | -107
Cc1ccc(N2C[C@@H]3OCCN(Cc4c(C)noc4C)[C@@H]3C2)nn1 | -1.62
c1nc2c(c(N3CCOCC3)n1)CCNCC2 | -2.36
COCCn1c2c(ccc1=O)CCN(C(=O)Cc1ccsc1)CC2 | 2.22
CS(=O)(=O)N1CCO[C@@H]2CN(C(=O)C3CC(F)(F)C3)C[C@@H]2C1 | 6.19
O=C(c1ccsc1)N1C[C@@H]2CCN(C(=O)c3cscn3)[C@@H]2C1 | 0.0861
CN(C)C(=O)COC1COC2(CCN(c3ncccn3)CC2)C1 (centres undefined) | -72.8
C[C@H]1C[C@H]2CN(C(=O)CCOc3ccccc3)CC[C@H]2O1 | -69.3
Cc1ccc(C(=O)N2C[C@@H]3OCCN(C(C)C)[C@@H]3C2)cn1 | -81.7
Cn1cc(CN2CCCC23CCN(S(C)(=O)=O)CC3)cn1 | -82.1
CN1CCC(c2nnc(CN3CCOCC3)n2C)CC1 | -1.16
CC(C)Cc1ncc2c(n1)CN(c1cc(NCCO)nc(N)n1)C2 | -2.68
COc1c(F)cc(-c2cccc3c2OC(CN)C3)cc1F (centres undefined) | -53.7
CCN(CC)c1ncccc1CNCc1ccc(-c2ccn[nH]2)s1 | 6.43
CN(CCc1ccccn1)C(=O)CCC1CCCN(c2cnccn2)C1 (centres undefined) | 4.13
CC(C)[C@@H]1CN(S(=O)(=O)Cc2ccccc2)C[C@H]1C(=O)O | -1.05
O=C(NCC(O)c1cccc(F)c1)C1CCN(C2CCCCC2)CC1 (centres undefined) | 7.07
Cc1nc(N(C)C)nc(-c2cccc(-c3ccn(CCCF)n3)c2)c1C | 3.7
CCC[C@@H]1CN(C(=O)c2conc2-c2ccccc2)C[C@H]1N(C)C | 2.29
CNC(=O)[C@@H]1C[C@@H](N)CN1C1CCN(Cc2ccccn2)CC1 | -53.5
O=C(c1ccc(C2CCCN2)s1)N1CCN(C(=O)N2CCOCC2)CC1 (centres undefined) | 0.106
CCOc1ccccc1C(C(=O)O)N(C)Cc1cc(C)[nH]n1 (centres undefined) | 9.34

Compound | cytotoxicity at 10 µM [%]
CCC(CO)N(Cc1ccsc1)Cc1c(C)nn(C)c1Cl (centres undefined) | 17.8
CCOCc1nc(CSc2ccncc2)n(C)n1 | 2.87
COc1c(F)cccc1C(=O)N(C)Cc1nc(-c2ccccn2)no1 | -1.51
CN(CCN1CCCCCC1)c1nccc(N2CCC(O)C2)n1 (centres undefined) | 5.27
CCCOC1CCCN(Cc2nc(-c3ccc(F)cc3F)oc2C)C1 (centres undefined) | -51.1
Cc1ncc(S(C)(=O)=O)c(N2CCCCCC2)n1 | -0.972
CCNc1ncc(C)c(-c2cnn(C)c2)n1 | -3.73
Cc1ccccc1CN1CCN(C(=O)c2cnc(C3CC3)[nH]c2=O)CC1 | 2.25
CC(C)N1CCC(C(=O)N[C@H](C(=O)O)c2cccc(F)c2F)CC1 | 2.59
O=c1[nH]c(-c2ccc(F)c(F)c2)nc2c1CCNC2 | 2.06
CCc1nc(NCCc2nc(C)c(C)s2)c2cnn(C)c2n1 | 6.31
Cc1cccnc1CN(C)C(C(=O)O)c1ccc(C(C)(C)C#N)cc1 (centres undefined) | 0.566
Cc1nc(N2CCC(C(O)c3nccn3C)CC2)c2sccc2n1 (centres undefined) | -19.5
CN(CCCC1CCCC1)C(=O)c1cc(CN2CCC(O)CC2)on1 | 5.21
CCN(CC1CCOCC1)C(=O)Cn1cccc(C(F)(F)F)c1=O | -10.2
CN1CCN(Cc2ccc(-c3ccc4[nH]ccc4c3)nc2)CC1 | -9.17
CCOC(=O)c1cc2c(=O)[nH]c(=O)n(CCc3ccccc3)c2nc1C | -6.28
Cc1cc(N2CCC3(CCC(=O)N(CCO)C3)CC2)nc(N(C)C)n1 | -4.78
O=C(CCn1cc(Cl)cn1)N1CCN(CC2CC2)[C@@H]2CS(=O)(=O)C[C@@H]21 | 2.28
CC(=O)NC(CC(=O)Nc1ccc(C)cn1)c1ccccc1 (centres undefined) | -12.5
COCCCNC(=O)CN1CCC(N2CCN(C)C2=O)CC1 | -2.54
O=C(CN1CCCC1Cn1cncn1)NCCC1=CCCCC1 (centres undefined) | -16.5

Compound | cytotoxicity at 10 µM [%]
COc1c(C)cnc(CN2CCCC2Cn2nc(C)nc2C)c1C (centres undefined) | -3.21
c1cnc(-c2nc(CN3CCCC3Cn3cncn3)cs2)nc1 (centres undefined) | -9.77
Cc1ccc(C(=O)N2CCN(Cc3ccccc3)CC2)n1C | -1.28
Cc1csc(C2CCCN(C(=O)c3cccc4c3OCO4)C2)n1 (centres undefined) | -4.11
Cc1nn(C)cc1-c1cncn1CCc1ccc2c(c1)OCCO2 | 11.5
Cn1ccnc1CNC(=O)c1cncc(C2CCNCC2)n1 | 1.81
Fc1ccc(C2(CNC3=NCCN3)CCCC2)cc1 | 12.9
Cc1c[nH]c(C2CCCN(Cc3ccccc3C(=O)O)C2)n1 (centres undefined) | -3.3
O=C(NCc1ccco1)[C@H]1CC[C@@H]2[C@@H](CCN2C2CCC2)O1 | 6.47
CC[C@H]1N(CC2CCOCC2)CCC[C@]12CCC(=O)N2 | 8.71
Cc1nc[nH]c1CN1CCC2(CC1)CC(Nc1ncccn1)CO2 (centres undefined) | 12.2
CCO[C@@H]1CC[C@H]2[C@H]1OCCN2CC1CCOCC1 | 10.8
CN(C)Cc1cc(=O)n2c(n1)CN(C(=O)Cc1cccs1)CCC2 | -2.8
O=C1COC2(CCN(Cc3ccco3)CC2)CN1 | -1.49
Cc1cc(CN2C[C@@H]3CCCO[C@@H]3[C@H](Nc3ccccn3)C2)no1 | -4.72
COc1ccccc1NCc1cscn1 | -0.358
CN(C)C(=O)N1Cc2nnn(C)c2C(COCc2cccnc2)C1 (centres undefined) | 10.8
COCCN1C(=O)CC[C@@H]2[C@H]1CCN2Cc1cccc(C#N)c1 | -33.1
CN(C)[C@@H]1CCN(C(=O)c2cccc(C#N)c2)[C@H]1Cc1cnn(C)c1 | -72.6
Cc1noc(C)c1CNCC1(COc2cccnc2)C[C@@H](O)[C@@H](O)C1 (some centres undefined) | -2.36
COCCN1C[C@@H]2CC[C@H]1CN(C(=O)CCc1c(C)nn(C)c1C)C2 | -8.6
